Experimental findings from ChEMBL document CHEMBL2151010, “Characterization of a designed vascular endothelial growth factor receptor antagonist helical peptide with antiangiogenic activity in vivo” (J Med Chem, 2011) are described below.

Active and inactive are the calls of the source. The rule behind the calls is not given here. Residues, ends and D or L forms follow the SMILES beside them.

For orientation: half-life means the time in which the quantity being followed falls by half.

Data set [1] relates to HUVEC. Nature of the data set: Inhibition of VEGF165-induced cell proliferation in human HUVEC grown in serum deprived medium at 50 nM after 24 hrs. Type of data set: functional, cell-based. In outline:
(§1)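 HUVECs were seeded at 1200 cells/well and switched after 24 h to EBM-2 with 0.1% heparin and 0.1% BSA. They were treated with peptide, with or without VEGF165 (25 ng/mL), for 24 or 48 h at 37 C. DNA content was measured with CyQUANT NF reagent (1 h, 37 C) at 485 nm excitation. Quadruplicate samples were used, and values were expressed as percentage of proliferating cells.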

Data set [2] concerns HUVEC. Nature of the data set: Binding affinity to VEGFR in human HUVEC grown in serum deprived medium using fluorescein-labeled compound at 50 to 5000 nM after 5 mins by flow cytometry. Type of data set: cell-based. In outline: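 HUVECs (3 × 10^4/100 μL) were suspended in EBM-2 with 0.1% heparin and 0.1% BSA. They were incubated for 5 min at 4 C in the dark with fluorescein-labelled peptide (50, 500, 5000 nM). For competition, 500 nM labelled peptide was used with VEGF165 (0.05, 5, 500 nM). Cells were washed, resuspended in PBS and analysed by flow cytometry. A PE-conjugated anti-β-1 integrin antibody (1:100) was the technical control.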
On the technique in general: Flow cytometry measures light scatter and fluorescence of single cells or particles in a stream.

The subject of data set [3] is HUVEC. Nature of the data set: Induction of apoptosis in human HUVEC grown in serum deprived medium at 12.5 nM after 24 hrs by annexin V/fluorescein isothiocyanate-based flow cytometry. Format: functional, cell-based.
The subject of data set [4] is HUVEC. Nature of the data set: Inhibition of VEGF165 induced cell proliferation in human HUVEC grown in serum deprived medium at 50 nM after 48 hrs. Type of data set: functional, cell-based. The essentials:
as §1

The test system of data set [5] is HUVEC. Nature of the data set: Induction of apoptosis in human HUVEC grown in serum deprived medium assessed as caspase 3 activity at 50 nM after 8 hrs by spectrofluorometry. Format: functional, cell-based. In outline: (§2)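 Lysates of serum-deprived HUVECs (2 × 10^4 cells) were prepared in 50 mM Hepes, 1 mM DTT, 0.1 mM EDTA, 0.1% NP-40 and 0.1% CHAPS. Protein (20 μg) was incubated with 20 μM Ac-DEVD-AMC at 37 C for 3 h. Released AMC was read by spectrofluorometry at 380 nm excitation and 440 nm emission.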

Data set [6] relates to A-375. Nature of the data set: Antitumor activity against human A375 cells xenografted in athymic nude-Foxn1 nu/nu mouse assessed as tumor growth inhibition at 200 nM intratumorally administered for 15 days measured after 15 days relative to untreated control. Type of data set: functional. The essentials: (§3)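 A375 cells (5 × 10^6 in 150 μL Hanks' solution) were injected subcutaneously on the back of 6-week-old female athymic nude-Foxn1nu/nu mice. After one week, mice were randomized (10/group) to PBS (100 μL) or peptide (200 nM), given intratumorally twice weekly. Tumours were measured by caliper and volume was calculated as V = (ab²)/2. Groups were compared by ANOVA.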
On the technique in general: In xenograft studies the graft and the host belong to different species.

For data set [7], the system named is HUVEC. Nature of the data set: Antagonist activity at VEGFR in human HUVEC grown in serum deprived medium assessed as inhibition of VEGF165-induced ERK1/2 phosphorylation at 50 nM after 15-30 mins by Western blot analysis. Format: functional, cell-based. The essentials: (§4)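 Serum-starved HUVECs in EBM-2 with 0.1% heparin and 0.1% BSA were treated at 37 C for 15 and 30 min with peptide, with or without VEGF165 (25 ng/mL). Total lysates (25 μg) were run on 12% SDS-PAGE and blotted for phospho-ERK1/2 and phospho-AKT. Total ERK1/2, AKT and GAPDH served as loading controls. Detection was by HRP secondary antibody and ECL.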

A further data set relates to Endothelial cell. Nature of the data set: Antiangiogenic activity against VEGF165-induced CD1 nude mouse endothelial cells at 200 nM after 21 days by FITC-based fluorescence microscopy.
Data set [8] relates to HUVEC. Nature of the data set: Antagonist activity at VEGFR in human HUVEC grown in serum deprived medium assessed as inhibition of VEGF165-induced AKT phosphorylation at 50 nM after 15-30 mins by Western blot analysis. Type of data set: functional, cell-based. The essentials:
as §4
On the technique in general: In western blotting, separated proteins are transferred to a membrane and probed.

In data set [9] the test system is A-375. Nature of the data set: Antitumor activity against human A375 cells xenografted in athymic nude-Foxn1 nu/nu mouse assessed as tumor growth inhibition at 200 nM intratumorally administered for 15 days measured after 15 days relative to acetyl-KQMYLELGYATIKWL-amide. Format: functional. The essentials: as §3
Data set [10] concerns HUVEC. Nature of the data set: Inhibition of VEGF165-induced cell proliferation in human HUVEC grown in serum deprived medium at 12.5 to 50 nM after 24 hrs relative to acetyl-KQMYLELGYATIKWL-amide. Type of data set: functional. The essentials: as §1
In data set [11] the test system is HUVEC. Nature of the data set: Antagonist activity at VEGFR in human HUVEC grown in serum deprived medium assessed as inhibition of VEGF165-induced ERK1/2 phosphorylation at 50 nM after 24 hrs by Western blot analysis. Type of data set: functional, cell-based. The essentials: (§5)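 Whole-cell lysates (25 μg) were run on 12% SDS-PAGE and immunoblotted for phospho-ERK1/2 and phospho-RB. Total ERK1/2, RB and GAPDH were the loading controls. Read-out was ECL.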

Data set [12] has as its system HUVEC. Nature of the data set: Inhibition of VEGF165-induced cell proliferation in human HUVEC grown in serum deprived medium at 12.5 to 50 nM after 48 hrs. Type of data set: functional. In outline:
as §1

For data set [13], the system named is HUVEC. Nature of the data set: Induction of apoptosis in human HUVEC grown in serum deprived medium assessed as caspase 3 activity at 12.5 to 50 nM after 8 hrs by spectrofluorometry. Type of data set: functional, cell-based. In outline: as §2
The nature of data set [14]: Half life of the compound. Type of data set: physicochemical. The essentials:
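Peptide was diluted to a final 0.5 mg/mL in 25% (v:v) pooled human male AB serum at 37 C. Aliquots were taken at 0, 15, 30, 60, 90 and 120 min and at 24 h, centrifuged at 4 C and diluted to 0.1 mg/mL. Remaining intact peptide was quantified by RP-HPLC on a C18 column with 38–48% CH3CN (0.1% TFA) elution.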

For data set [15], the system named is HUVEC. Nature of the data set: Antagonist activity at VEGFR in human HUVEC grown in serum deprived medium assessed as inhibition of VEGF165-induced ERK1/2 phosphorylation at 12.5 nM after 24 hrs by Western blot analysis. Format: functional, cell-based. The essentials: as §5
In data set [16] the test system is A-375. Nature of the data set: Antitumor activity against human A375 cells xenografted in athymic nude-Foxn1 nu/nu mouse assessed as inhibition of tumor angiogenesis measuring CD31 expression at 200 nM intratumorally administered for 7 days by immunohistochemical analysis. Format: functional. In outline:
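Tumours from A375 xenografts in nude mice, treated intratumorally with peptide (200 nM) or PBS twice weekly, were excised after 1 week. They were formalin-fixed and cut into 5 μm paraffin sections. Sections were stained for CD31 by avidin-biotin peroxidase with diaminobenzidine and counterstained with hematoxylin.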

Data set [17] can be described thus: Antiangiogenic activity against VEGF165-induced CD1 nude mouse endothelial cells at 200 nM after 21 days by FITC-based fluorescence microscopy.
Data set [18] concerns HUVEC. Nature of the data set: Antagonist activity at VEGFR in human HUVEC grown in serum deprived medium assessed as inhibition of VEGF165-induced RB phosphorylation at 50 nM after 15-30 mins by Western blot analysis. Format: functional, cell-based.
The subject of data set [19] is HUVEC. Nature of the data set: Antagonist activity at VEGFR in human HUVEC grown in serum deprived medium assessed as inhibition of VEGF165-induced RB phosphorylation at 50 nM after 15-30 mins by Western blot analysis.

Consider `CC[C@H](C)[C@H](NC(=O)[C@@H](NC(=O)[C@H](C)NC(=O)[C@H](Cc1ccc(O)cc1)NC(=O)CNC(=O)[C@H](CC(C)C)NC(=O)[C@H](CCC(=O)O)NC(=O)[C@H](CC(C)C)NC(=O)[C@H](Cc1ccc(O)cc1)NC(=O)[C@H](CCSC)NC(=O)[C@H](CCC(N)=O)NC(=O)[C@H](CCCCN)NC(C)=O)[C@@H](C)O)C(=O)N[C@@H](CCCCN)C(=O)N[C@@H](Cc1c[nH]c2ccccc12)C(=O)N[C@@H](CC(C)C)C(N)=O` (Ac-KQMYLELGYATIKWL-NH2), for which the inhibition entry in the data set on HUVEC [1], in the data set with HUVEC [4], with HUVEC [7] and with HUVEC [8] was “inactive” each time. Moreover, the outcome with HUVEC [2], with HUVEC [3], in the data set with HUVEC [5] and with Endothelial cell was inactive. Besides, the TGI entry in the data set with A-375 [6] is “inactive”.
For `CC[C@H](C)[C@H](NC(=O)CNC(=O)[C@H](CCCCN)NC(=O)[C@H](Cc1ccc(O)cc1)NC(=O)[C@H](C)NC(=O)[C@H](CC(C)C)NC(=O)[C@H](CCC(N)=O)NC(=O)[C@H](Cc1ccc(O)cc1)NC(=O)[C@H](CC(C)C)NC(=O)[C@H](CCC(=O)O)NC(=O)[C@H](CCSC)NC(=O)[C@H](Cc1c[nH]c2ccccc12)NC(=O)[C@@H](NC(=O)[C@H](CC(C)C)NC(=O)[C@H](CCCCN)NC(C)=O)[C@@H](C)O)C(N)=O` (Ac-KLTWMELYQLAYKGI-NH2), the outcome with HUVEC [2], in the data set on HUVEC [3] and in the data set with HUVEC [13] was Active. Moreover, the TGI with A-375 [9] is reported as 47%; in the data set on A-375 [6], 36%. Further, the “inhibition (INH)” value in the data set with HUVEC [10] is given as 40%; in the data set on HUVEC [12] it was over 85%; in the data set with A-375 [16] it was 50%. Further, the inhibition result with HUVEC [11], in the data set on HUVEC [15], with HUVEC [7], with HUVEC [18], in the data set with HUVEC [19] and in the data set with HUVEC [8] was “Active” each time. The same molecule returned a half-life in data set [14] of 1.5 h. In data set [17], this molecule came in with an Activity of 85%.
